Measurements: paper PMC10228392 (mAbs, 2023)

Legend:
α-caff VHH = system: α-caff VHH; set-up: species or system llama; conditions: binding to anti-caffeine VHH
Summary of the method: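 Anti-caffeine VHH was dialysed overnight against PBS pH 7.4. Test compound at 50 µM in the syringe was titrated into 10 µM VHH in the cell at 25°C, as 27 injections of 10 µL.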

VHH:VHH dimer = assay: Analytical ultracentrifugation, sedimentation equilibrium; format: binding; conditions: with vs without stoichiometric caffeine
Summary of the method: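 Sedimentation equilibrium on tag-free, E. coli-expressed anti-caffeine VHH (WT, and F47R with caffeine) at 3, 10 and 30 µM, alone or with stoichiometric caffeine (1.5, 5, 15 µM), at 20°C. Cells were spun 24 h at 27,000, 32,000 and 44,000 rpm and scanned at 294, 260 and 236 nm. All speeds and concentrations were analysed globally: a single-exponential fit gave weight-averaged MW, then a monomer-dimer fit gave assembly constants.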

[1] = Guanidinium hydrochloride chemical unfolding by circular dichroism; format: physicochemical; conditions: 25°C
[2] = molecular target: anti-caffeine VHH produced through grafting CDR regions (Caffgraft); assay: AUC
[3] = molecular target: anti-caffeine VHH produced through grafting CDR regions (Caffgraft); assay: AUC; remark: listed apart in the source
[4] = molecular target: anti-caffeine VHH produced through grafting CDR regions (Caffgraft); assay: ITC
[5] = Isothermal titration calorimetry
Summary of the method: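 Single arginine interface variants were made by site-directed mutagenesis and expressed in E. coli, and the tag was removed. For low-affinity binding (Turnbull method), 1 mM caffeine was titrated into 100 µM VHH variant, with stoichiometry fixed at n = 0.5 in the fit. Protein concentration came from ε280 30,035 M−1 cm−1 (F47R, V104R) or 28,545 M−1 cm−1 (Y106R).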

## Cn1c(=O)c2c(ncn2CC(=O)O)n(C)c1=O [theophylline-7-acetic acid]
α-caff VHH
  ΔΔG° penalty (loss in affinity) relative to caffeine: ~6.28 kJ/mol

B1: anti-caffeine VHH produced through grafting CDR regions (Caffgraft) (VHH)
VHH: QVQLVESGGGLVQAGGSLRLSCTASGRTGTIYSMAWFRQAPGKEREFLATVGWSSGITYYMDSVKGRFTISRDKGKNTVYLQMDSLKPEDTAVYYCTATRAYSVGYDYWGQGTQVTVSS
VHH:VHH dimer
  fold higher observed dimerization affinity on caffeine binding: ~28 fold
[1]
  loss of stability (ΔGu) relative to anti-RNase A VHH: approximately 1.5 kcal/mol
[1]; guanidinium hydrochloride
  m-value: 2.62 ± 0.06 kcal mol^−1M^−1
[1]; guanidinium hydrochloride, PBS pH 7.4, 10 μM VHH
  ΔGu: 31.8 ± 0.84 kJ/mol
[2]
  Kd: 23.5 µM
  stoichiometry N: 2
[3]
  Kd: 0.848 µM
[4]
  Kd: 13.1 µM

B2: α-caff VHH-F47R: anti-caffeine VHH dimer interface variant with arginine at F47 (Kabat numbering) (antibody, V domains shown)
VH: QVQLVESGGGLVQAGGSLRLSCTASGRTGTIYSMAWFRQAPGKERERLATVGWSSGITYYMDSVKGRFTISRDKGKNTVYLQMDSLKPEDTAVYYCTATRAYSVGYDYWGQGTQVTVSS
[5]
  ΔΔG° (weaker caffeine binding affinity than anti-caffeine VHH): > 21 kJ/mol
